# In ChEMBL document CHEMBL4270599, “Synthesis of a 3'-C-ethynyl-β-d-ribofuranose purine nucleoside library: Discovery of C7-deazapurine analogs as potent antiproliferative nucleosides” (Eur J Med Chem, 2018):
# Legend:
# MDA-MB-468 [1] = experiment: Growth inhibition of human MDA-MB-468 cells assessed as cell growth at 10^-8 M incubated for 48 hrs by sulforhodamine B assay relative to control; assay type: functional; conditions: MDA-MB-468, 48 h, read-out: Activity
# A498 = experiment: Cytotoxicity against human A498 cells after 48 hrs by SRB assay; assay type: functional; conditions: A498, 48 h
# NCI-H23 = experiment: Growth inhibition of human NCI-H23 cells assessed as cell growth at 10^-7 M incubated for 48 hrs by sulforhodamine B assay relative to control; assay type: functional; conditions: NCI-H23, 48 h, read-out: Activity
# SNB-19 [2] = experiment: Cytotoxicity against human SNB19 cells after 48 hrs by SRB assay; assay type: functional; conditions: SNB-19, 48 h
# M14 [3] = experiment: Growth inhibition of human M14 cells assessed as cell growth at 10^-5 M incubated for 48 hrs by sulforhodamine B assay relative to control; assay type: functional; conditions: M14, 48 h, read-out: Activity
# U-251 = experiment: Cytotoxicity against human U251 cells after 48 hrs by SRB assay; assay type: functional; conditions: U-251, 48 h
# HOP-62 = experiment: Growth inhibition of human HOP62 cells assessed as cell growth at 10^-7 M incubated for 48 hrs by sulforhodamine B assay relative to control; assay type: functional; conditions: HOP-62, 48 h, read-out: Activity
# A549 = experiment: Growth inhibition of human A549/ATCC cells assessed as cell growth at 10^-7 M incubated for 48 hrs by sulforhodamine B assay relative to control; assay type: functional; conditions: A549, 48 h, read-out: Activity
# NCI-H226 [4] = experiment: Growth inhibition of human NCI-H226 cells assessed as cell growth at 10^-6 M incubated for 48 hrs by sulforhodamine B assay relative to control; assay type: functional; conditions: NCI-H226, 48 h, read-out: Activity
# NCI-H226 [5] = experiment: Growth inhibition of human NCI-H226 cells assessed as cell growth at 10^-8 M incubated for 48 hrs by sulforhodamine B assay relative to control; assay type: functional; conditions: NCI-H226, 48 h, read-out: Activity
# SNB-19 [6] = experiment: Growth inhibition of human SNB19 cells assessed as cell growth at 10^-5 M incubated for 48 hrs by sulforhodamine B assay relative to control; assay type: functional; conditions: SNB-19, 48 h, read-out: Activity
# SW-620 = experiment: Growth inhibition of human SW620 cells assessed as cell growth at 10^-6 M incubated for 48 hrs by sulforhodamine B assay relative to control; assay type: functional; conditions: SW-620, 48 h, read-out: Activity
# T47D = experiment: Cytotoxicity against human T47D cells after 48 hrs by SRB assay; assay type: functional
# MDA-MB-231 [7] = experiment: Growth inhibition of human MDA-MB-231 cells assessed as cell growth at 10^-4 M incubated for 48 hrs by sulforhodamine B assay relative to control; assay type: functional; conditions: MDA-MB-231, 48 h, read-out: Activity
# IGROV-1 = experiment: Growth inhibition of human IGROV1 cells assessed as cell growth at 10^-4 M incubated for 48 hrs by sulforhodamine B assay relative to control; assay type: functional; conditions: IGROV-1, 48 h, read-out: Activity
# SR = experiment: Cytotoxicity against human SR cells after 48 hrs by SRB assay; assay type: functional
# HUVEC = experiment: Antiproliferative activity against HUVEC cells after 4 days by Coulter counter method; assay type: cell-based; conditions: Homo sapiens, 96 h
# In short: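 Primary HUVEC, primary HMVEC-d and the HMEC-1 line seeded at 20,000 cells/well in gelatin-coated plates in EC growth medium (EGM2). After overnight incubation, 5-fold compound dilutions added. Cells proliferated four days with compound, then trypsinized and counted by Coulter counter to derive IC₅₀.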
# M14 [8] = experiment: Cytotoxicity against human M14 cells after 48 hrs by SRB assay; assay type: functional; conditions: M14, 48 h
# KM12 = experiment: Cytotoxicity against human KM12 cells after 48 hrs by SRB assay; assay type: functional; conditions: KM12, 48 h
# SN12C = experiment: Growth inhibition of human SN12C cells assessed as cell growth at 10^-7 M incubated for 48 hrs by sulforhodamine B assay relative to control; assay type: functional; conditions: read-out: Activity
# OVCAR-5 = experiment: Growth inhibition of human OVCAR5 cells assessed as cell growth at 10^-6 M incubated for 48 hrs by sulforhodamine B assay relative to control; assay type: functional; conditions: OVCAR-5, 48 h, read-out: Activity
# HCC 2998 = experiment: Growth inhibition of human HCC2998 cells assessed as cell growth at 10^-7 M incubated for 48 hrs by sulforhodamine B assay relative to control; assay type: functional; conditions: HCC 2998, 48 h, read-out: Activity
# ACHN = experiment: Growth inhibition of human ACHN cells assessed as cell growth at 10^-7 M incubated for 48 hrs by sulforhodamine B assay relative to control; assay type: functional; conditions: read-out: Activity
# SNB-75 = experiment: Growth inhibition of human SNB75 cells assessed as cell growth at 10^-6 M incubated for 48 hrs by sulforhodamine B assay relative to control; assay type: functional; conditions: SNB-75, 48 h, read-out: Activity
# MDA-MB-468 [9] = experiment: Growth inhibition of human MDA-MB-468 cells assessed as cell growth at 10^-7 M incubated for 48 hrs by sulforhodamine B assay relative to control; assay type: functional; conditions: MDA-MB-468, 48 h, read-out: Activity
# CCRF-CEM = experiment: Growth inhibition of human CCRF-CEM cells assessed as cell growth at 10^-4 M incubated for 48 hrs by sulforhodamine B assay relative to control; assay type: functional; conditions: read-out: Activity
# OVCAR-4 = experiment: Cytotoxicity against human OVCAR4 cells after 48 hrs by SRB assay; assay type: functional; conditions: OVCAR-4, 48 h
# L1210 = experiment: Antiproliferative activity against mouse L1210 cells after 48 hrs by Coulter counter method; assay type: functional, cell-based; conditions: L1210, 48 h
# In short: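 Cell count assay in 96-well microtiter plates; (5–7.5) × 10⁴ tumor cells per well plus test compound. Cells proliferated at 37 °C in humidified CO₂-controlled atmosphere, 48 h for murine leukemia L1210, 72 h for human lymphocytic CEM and cervix carcinoma HeLa. Counted by Coulter counter; IC₅₀ is the concentration that inhibits proliferation by 50%.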
# MDA-MB-231 [10] = experiment: Growth inhibition of human MDA-MB-231 cells assessed as cell growth at 10^-6 M incubated for 48 hrs by sulforhodamine B assay relative to control; assay type: functional; conditions: MDA-MB-231, 48 h, read-out: Activity
# TK-10 = experiment: Growth inhibition of human TK10 cells assessed as cell growth at 10^-6 M incubated for 48 hrs by sulforhodamine B assay relative to control; assay type: functional; conditions: TK-10, 48 h, read-out: Activity
# [11] = read-out: pLC50 (the source's name) (converted)
# [12] = read-out: LC50 (the source's name)
compound,measurement,setting,value
C#C[C@@]1(O)[C@@H](CO)O[C@@H](n2cc(F)c3c(N)ncnc32)[C@@H]1O,growth at 0.01 µM,MDA-MB-468 [1],92%
same,TGI,A498; read-out: TGI,2270 nM
same,GI50,A498; read-out: pGI50 (converted),724 nM
same,CC50,A498; [11],5890 nM
same,TGI,A498; read-out: pTGI (converted),2290 nM
same,growth at 0.1 µM,NCI-H23,91%
same,CC50,SNB-19 [2]; [12],> 100000 nM
same,TGI,SNB-19 [2]; read-out: TGI,13700 nM
same,GI50,SNB-19 [2]; read-out: pGI50 (converted),525 nM
same,TGI,SNB-19 [2]; read-out: pTGI (converted),13800 nM
same,growth at 10 µM,M14 [3],-48%
same,GI50,U-251; read-out: GI50,631 nM
same,TGI,U-251; read-out: TGI,11600 nM
same,GI50,U-251; read-out: pGI50 (converted),631 nM
same,CC50,U-251; [11],> 100000 nM
same,TGI,U-251; read-out: pTGI (converted),11700 nM
same,growth at 0.1 µM,HOP-62,101%
same,growth at 0.1 µM,A549,92%
same,growth at 1 µM,NCI-H226 [4],32%
same,growth at 0.01 µM,NCI-H226 [5],92%
same,growth at 10 µM,SNB-19 [6],7%
same,growth at 1 µM,SW-620,4%
same,TGI,T47D; read-out: TGI,770 nM
same,GI50,T47D; read-out: pGI50 (converted),214 nM
same,CC50,T47D; [11],20000 nM
same,TGI,T47D; read-out: pTGI (converted),776 nM
same,growth at 100 µM,MDA-MB-231 [7],-35%
same,growth at 100 µM,IGROV-1,-38%
same,CC50,SR; [12],> 100000 nM
same,TGI,SR; read-out: TGI,> 100000 nM
same,GI50,SR; read-out: pGI50 (converted),186 nM
same,TGI,SR; read-out: pTGI,> 100000 nM
same,IC50,HUVEC,67 nM
same,CC50,M14 [8]; [12],> 100000 nM
same,TGI,M14 [8]; read-out: TGI,2390 nM
same,GI50,M14 [8]; read-out: pGI50 (converted),479 nM
same,TGI,M14 [8]; read-out: pTGI (converted),2400 nM
same,CC50,KM12; [12],> 100000 nM
same,TGI,KM12; read-out: TGI,24900 nM
same,GI50,KM12; read-out: pGI50 (converted),501 nM
same,TGI,KM12; read-out: pTGI (converted),25100 nM
same,growth at 0.1 µM,SN12C,80%
same,growth at 1 µM,OVCAR-5,65%
same,growth at 0.1 µM,HCC 2998,97%
same,growth at 0.1 µM,ACHN,75%
same,growth at 1 µM,SNB-75,52%
same,growth at 0.1 µM,MDA-MB-468 [9],84%
same,growth at 100 µM,CCRF-CEM,1%
same,TGI,OVCAR-4; read-out: TGI,8670 nM
same,GI50,OVCAR-4; read-out: pGI50 (converted),1000 nM
same,CC50,OVCAR-4; [11],> 100000 nM
same,TGI,OVCAR-4; read-out: pTGI (converted),8710 nM
same,IC50,L1210,35 nM
same,growth at 1 µM,MDA-MB-231 [10],22%
same,growth at 1 µM,TK-10,42%
